The record followed here is ChEMBL document CHEMBL1141617, “Synthesis and evaluation of antitumoral activity of ester and amide derivatives of 2-arylamino-6-trifluoromethyl-3-pyridinecarboxylic acids” (2008).

A value given as a limit tells only on which side of the number the result lay.

Assay type in all cases: functional
For experiment [1], the system named is SNB-75. Put plainly: Growth inhibition of human SNB75 cells. The method, boiled down: (§1)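 NCI 60 human tumour cell line panel grown in RPMI1640 with 5% fetal calf serum and 2 mM L-glutamine. Cells seeded at a density set by each line's growth characteristics and preincubated 24 h. Compounds added in DMSO at 10^-4 to 10^-8 M (five 10-fold dilutions) and left 48 h continuously. Growth read by sulforhodamine B protein stain. GI50 is the molar concentration giving 50% net growth inhibition.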

In experiment [2] the test system is IGROV-1. Put plainly: Growth inhibition of human IGROV1 cells. In outline: as §1
Experiment [3] relates to CAKI-1. As to the kind of experiment: Growth inhibition of human CAKI1 cells. In outline: as §1
Experiment [4] deals with HOP-92. As to the kind of experiment: Growth inhibition of human HOP92 cells. Particulars: for TGI: read-out: Log TGI (converted). The method, boiled down: as §1
For experiment [5], the system named is Hs-578T. As to the kind of experiment: Growth inhibition of human HS578T cells. Conditions: for TGI: read-out: Log TGI (converted). In outline: as §1
The subject of experiment [6] is MOLT-4. Put plainly: Growth inhibition of human MOLT4 cells. In outline: as §1
Experiment [7] relates to CCRF-CEM. Put plainly: Growth inhibition of human CCRF-CEM cells. In outline:
as §1

Experiment [8] relates to RXF 393. As to the kind of experiment: Growth inhibition of human RXF393 cells. The method, boiled down:
as §1

The subject of experiment [9] is K562. As to the kind of experiment: Growth inhibition of human K562 cells. The method, boiled down: as §1
The test system of experiment [10] is LOX IMVI. As to the kind of experiment: Growth inhibition of human LOXIMVI cells. The method, boiled down: as §1
Experiment [11] relates to NCI-H226. Put plainly: Growth inhibition of human NCI-H226 cells. The method, boiled down:
as §1

A short description of experiment [12]: Growth inhibition of human NCI-322M cells. The method, boiled down: as §1
Experiment [13] deals with SK-MEL-5. Put plainly: Growth inhibition of human SK-MEL5 cells. In outline:
as §1

Experiment [14] relates to UO-31. As to the kind of experiment: Growth inhibition of human UO31 cells. In outline: as §1
Experiment [15] has as its system SR. Put plainly: Growth inhibition of human SR cells. In outline: as §1

As to `Cc1ccc(Cl)cc1Nc1nc(C(F)(F)F)ccc1C(=O)N1CCN(c2ccc(F)cc2)CC1`, the values for the GI50 in experiment [1], in experiment [2] and in [3] were below 10 nM, 132 nM and 1510 nM, respectively.

Take `COc1cccc(OC(=O)c2ccc(C(F)(F)F)nc2Nc2cc(Cl)ccc2C)c1`: the GI50 in experiment [4] was 1620 nM; in experiment [5] it was 1230 nM; in [6] it was 3090 nM; in experiment [7] it was 2140 nM; in experiment [8], 245 nM; in [9], 3090 nM. The TGI in experiment [4] was 6920 nM; in experiment [5] it was 4790 nM; in experiment [6] (read-out: Log TGI (converted)), 7940 nM; in experiment [7] (read-out: Log TGI (converted)) it was 5130 nM; in experiment [8] (read-out: Log TGI (converted)), 977 nM; in experiment [9] (read-out: Log TGI (converted)), 9330 nM.

Regarding `Cc1cc(Cl)ccc1Nc1nc(C(F)(F)F)ccc1C(=O)N1CCN(c2cccc(Cl)c2)CC1`, the GI50 was 1120 nM in [1] and 1780 nM in experiment [2].

Turning to `Cc1ccc(Cl)cc1Nc1nc(C(F)(F)F)ccc1C(N)=O`, the GI50 is 2240 nM in experiment [10]; 1450 nM in experiment [11]; 813 nM in experiment [5]; 2040 nM in experiment [12]; 1910 nM in experiment [13]. Also, the TGI in experiment [11] (read-out: Log TGI (converted)) was 9770 nM; in experiment [5], 3980 nM; in experiment [13] (read-out: Log TGI (converted)), 6610 nM.

In the case of `COc1ccc(N2CCN(C(=O)c3ccc(C(F)(F)F)nc3Nc3cc(Cl)ccc3C)CC2)cc1`, the GI50 in experiment [4] is 1480 nM; in experiment [13], 955 nM; in experiment [2], 51.3 nM; in [3], 1380 nM; in experiment [14], 1700 nM. For the same compound, in experiment [4], the TGI is 7940 nM.

The compound `Cc1ccc(Cl)cc1Nc1nc(C(F)(F)F)ccc1C(=O)N1CCN(c2cccc(Cl)c2)CC1` showed a concentration for 50% growth inhibition (GI50) in experiment [15] of 2750 nM.

Broadly, the GI50 is the concentration that inhibits growth by half. A low value points to greater sensitivity of the cells. By TGI is commonly meant the concentration at which net growth stops.
